Screening data: PubChem, The Scripps Research Institute Molecular Screening Center
NS3 helicase inh = inhibitors of Hepatitis C virus NS3 helicase. NS3 helicase DNA unwinding, Cy5 molecular beacon fluorescence. inhibition, % at 10.9 µM. hit rate 0.56% among 290,000;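 active = inhibition above the mean of all tested compounds plus 3 SD, set per campaign, cut at about 35% in these data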
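Compound dosing – single dose, 10.9 µM nominal final, DMSO 0.8% final · System – NS3 helicase fragment of HCV · Buffer or medium – MOPS pH 6.5, MgCl2, DTT, Tween20, BSA · Signal – Cy5 beacon fluorescence read at start and 1 h · Also added – annealed dual-labelled DNA beacon duplex, ATP-started · Schedule – 1 h at 25 °C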
TAAR1 antagonist = human TAAR1 antagonism | inhibition, % at 3 µM | CHO RD-HGA16 TAAR1, Fluo-8 calcium fluorescence, antagonist | hit rate 1.5% among 360,000 | Q96RJ0;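 active = inhibition above a per-plate cutoff, the mean inhibition of test compounds on that plate plus 3 SD, cut at about 49% in these data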
Target sequence (Q96RJ0 whole entry, looked up): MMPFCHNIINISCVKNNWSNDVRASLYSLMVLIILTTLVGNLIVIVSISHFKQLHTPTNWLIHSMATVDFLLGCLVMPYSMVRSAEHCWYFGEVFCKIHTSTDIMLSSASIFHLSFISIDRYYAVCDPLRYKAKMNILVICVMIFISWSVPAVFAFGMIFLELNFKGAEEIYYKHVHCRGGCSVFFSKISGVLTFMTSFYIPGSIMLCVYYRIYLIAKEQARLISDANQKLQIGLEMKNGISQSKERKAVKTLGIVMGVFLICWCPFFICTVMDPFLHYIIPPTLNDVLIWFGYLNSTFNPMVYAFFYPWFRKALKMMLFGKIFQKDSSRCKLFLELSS
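Test system: RD-HGA16 CHO cells with stable hTAAR1 and Gα16 / Probe or stimulus: EC80 β-phenethylamine stimulus / Times: seeding 17-24 h prior, 75-min 37 °C, 30-min RT dye loading / Detection: Fluo-8 calcium-sensitive fluorescence / Read-out basis: % inhibition scaled between DMSO and EC80 PEA controls / Repeats: singlicate, one well per test compound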
rCAG RNA binder = molecules binding r(CAG) RNA repeats | r(CAG) RNA repeat, TO-PRO-1 dye displacement fluorescence | inhibition, % at 3 µM | hit rate 1.3% among 370,000 | AID 651821;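 active = inhibition above the plate cutoff, the mean of all test compounds on that plate plus 3 SD, cut at about 35% in these data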;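 also: higher means more dye released from RNA so lower well fluorescence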
TAAR1 agonist = human TAAR1 agonism; Q96RJ0; CHO RD-HGA16 TAAR1, Fluo-8 calcium fluorescence; vehicle wells 0%, saturating PEA agonist 100%; activation, % at 3 µM; hit rate 0.99% among 360,000;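 active = activation above the mean activation of all test compounds in the run plus 3 SD, cut at about 38% in these data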
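System: CHO-derived RD-HGA16 cells with stable Gα16 and human TAAR1 / Times: 17-24 h plating, Fluo-8 75 min 37 °C, 30 min RT / Technique: calcium-sensitive Fluo-8 signal, excitation 470-495, emission 515-575 nm / Measure: % activation relative to PEA EC100 response / Benchmarks: DMSO and PEA EC100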
HCV core dimer = HCV core protein dimerization inhibition; TR-FRET GST/Flag-core106 dimerization, 1536-well; hit rate 0.33% among 300,000; inhibition, % at 5 µM;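 active = inhibition above the mean of all tested compounds plus 3 SD, set per screening campaign, cut at about 45% in these data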
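Material: Tagged HCV core106 pair (GST and Flag) | Amount: GST-core106 13.5 nM, Flag-core106 17 nM | Medium: KF-containing HEPES buffer, pH 7.45, DTT, CHAPS, BSA | Reagent: Eu donor and XL665 acceptor anti-tag antibodies | Schedule: 4 h at 22.5 °C | Technique: Time-resolved FRET, ex 340 nm, em 617 and 671 nm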
NS3 hel confirm = confirmation of Hepatitis C virus NS3 helicase inhibitors; shares compounds with NS3 helicase inh; NS3 helicase DNA unwinding, Cy5 molecular beacon fluorescence; inhibition, % at 10.9 µM; hit rate 31% among 1,600; AID 1943;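 active = inhibition above the mean of all tested compounds plus 3 SD, cutoff set per campaign, cut at about 36% in these data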
FID counter trip = intercalator displacement, NS3 helicase counter-screen; hit rate 4% among 1,600; inhibition, % at 7.9 µM; AID 1945; shares compounds with NS3 helicase inh; DNA fluorescent intercalator displacement, fluorescence; in the data active = inhibition above about 37%;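 also: higher means more displacement of ethidium bromide from the DNA hairpin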
DNA FID DR = counter-screen for HCV NS3 helicase inhibitors: DNA intercalator displacement dose response; shares compounds with NS3 helicase inh; IC50, µM; fluorescent intercalator displacement from DNA, fluorescence; 120 tested, under 10 active; call rule not given here
rCAG binder conf = r(CAG) RNA repeat binding, confirmation | shares compounds with rCAG RNA binder | TO-PRO-1 dye displacement fluorescence | inhibition, % at 3 µM | hit rate 70% among 4,300 | AID 652065;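 active = inhibition above a per-plate cutoff, the mean inhibition of sample wells plus 3 SD, cut at about 35% in these data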;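 also: loss of TO-PRO-1 fluorescence as compound displaces dye from 1x1 AA loop RNA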
dCAG dye counter = disrupts DNA CAG TO-PRO-1 complex, flagging rCAG hits; d(CAG) DNA oligo TO-PRO-1 dye displacement, fluorescence; inhibition, % at 3 µM; hit rate 94% among 4,300; shares compounds with rCAG RNA binder;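 active = inhibition above its plate's cutoff, the mean test-well inhibition plus 3 SD, cut at about 4.8% in these data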;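 also: hits displace the dye from DNA and so lower well fluorescence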
DNA CAG DR = disrupts DNA CAG TO-PRO-1 complex in dose response | DNA CAG/GTC duplex TO-PRO-1 dye displacement fluorescence | shares compounds with rCAG RNA binder | AID 686960 | IC50, µM | hit rate 20% among 250; in the data active = IC50 below about 10 µM
Numbers stand for hits; - = inactive; . = no result shown. An excerpt weighted towards active compounds, which were near 3.7% of everything screened.

SMILES | NS3 helicase inh | TAAR1 antagonist | rCAG RNA binder | TAAR1 agonist | HCV core dimer | NS3 hel confirm | FID counter trip | rCAG binder conf | dCAG dye counter | others
CCc1nc2ccccc2c(C(=O)OCC(=O)C(C)(C)C)c1C | - | - | - | - | - | . | . | . | .
COC(=O)C1C(=O)CC(C)(O)C(C(=O)OC)C1/C=C/c1ccccc1 (configuration not stated) | - | - | - | - | - | . | . | . | .
CCCCOc1ccc(C(=O)NC2CCCCN(Cc3ccccc3C)C2=O)cc1 (configuration not stated) | . | . | - | . | . | . | . | . | .
CCOC(=O)c1ccc2c(c1)C1C=CCC1C(C(=O)OCC)N2 (configuration not stated) | 51 | - | 47 | - | 55 | - | - | 35 | 17
COc1ccc(NC(=O)c2c(NC(=O)CCC(=O)O)sc(-c3ccccc3)c2C)cc1 | 37 | - | 50 | - | - | 53 | - | 57 | 12 | DNA CAG DR=-
COc1ccc(-c2cc(C(=O)O)c3ccccc3n2)c(OC)c1 | - | - | - | - | - | . | . | . | .
CCc1ccc(Cn2nnc(C(=O)Nc3cccc(C)c3)c2N)cc1 | - | - | - | - | - | . | . | . | .
O=C(O)CN1C(=O)/C(=C\c2cc(Br)ccc2OCc2ccccc2Cl)SC1=S | 47 | - | 78 | - | - | 69 | 48 | 93 | 75
CCS(=O)(=O)c1ccc(O)c(NC(=O)COc2ccc(OC)cc2)c1 | - | - | - | - | - | . | . | . | .
OC1(c2ccc(F)cc2)CSC(=Nc2cccnc2)N1Cc1ccco1 (configuration not stated) | - | - | - | - | - | . | . | . | .
CCCCNC(=O)C[C@H]1C[C@@]2(C(=O)OC)C(=C[C@H](C3CCCC3)O[C@@H]2C)N(Cc2ccc(Cl)cc2Cl)C1=O | . | . | - | . | . | . | . | . | .
CC(C)=CCC/C(C)=C/CNCC(=O)N1c2ccccc2[C@]2(C)C[C@@H]3C(=O)N(C/C=C(\C)CCC=C(C)C)CC(=O)N3[C@H]12 | . | . | - | . | . | . | . | . | .
CC(=O)c1sc2nc(CSc3nnnn3-c3ccccc3)[nH]c(=O)c2c1C | 36 | - | 39 | - | 74 | - | - | 49 | 29
Cc1cccc(N/N=C/c2ccc(O)c(O)c2O)c1 | 38 | - | 43 | - | - | - | - | 43 | 16
NNS(=O)(=O)c1ccc2c(c1)Cc1cc(S(=O)(=O)NN)ccc1-2 | 39 | - | 42 | - | - | - | - | - | -
CSc1ccc(C=NNC(=O)c2cc(-c3ccc(Cl)cc3)n[nH]2)cc1 | . | . | - | . | . | . | . | . | .
COc1ccc(/C=N\NC(=O)c2cc(O)c(O)c(O)c2)cc1COc1ccc(C(=O)OCC(C)C)cc1 | 39 | - | 50 | - | - | 56 | - | 56 | 35 | DNA FID DR=-
CN(C)c1ccc(O)c2c1CC1CC3[C@@H](N(C)C)C(=O)C(C(N)=O)=C(O)[C@]3(O)C(=O)C1=C2O (some centres not stated) | 39 | - | 64 | - | - | 36 | - | 46 | 18 | DNA FID DR=-
COc1ccc(N=C2NC(=O)/C(=C\C=C\c3ccco3)S2)cc1 | 46 | - | 44 | - | . | 36 | - | - | 17 | DNA FID DR=-
COc1ccc(-n2c(SCC(=O)Nc3ccc4c(c3)OCO4)nc3sc4c(c3c2=O)CCCC4)cc1 | . | . | - | . | . | . | . | . | .
CCOC(=O)[C@]12CCC=C1N(Cc1ccc3c(c1)OCO3)C(=O)[C@H](CC(=O)N1CCCC1)C2 | . | - | - | - | . | . | . | . | .
O=C(NCc1ccc(Cl)cc1)C1C2C=CC3(CN(Cc4ccccc4)C(=O)C13)O2 (configuration not stated) | . | . | - | . | . | . | . | . | .
Cc1cccc(Cn2cc(COC(=O)NCCc3c[nH]c4ccccc34)nn2)c1 | . | . | - | . | . | . | . | . | .
Cc1ccc(N=C2NC(=O)/C(=C\c3ccco3)S2)cc1 | 40 | - | 42 | - | - | - | - | - | 15
O=C(O)CN1C(=O)/C(=C\c2cc(Br)ccc2OCc2ccc([N+](=O)[O-])cc2)SC1=S | 56 | - | 77 | - | - | 66 | 56 | 94 | 75
SMILES | NS3 helicase inh | TAAR1 antagonist | rCAG RNA binder | TAAR1 agonist | HCV core dimer | NS3 hel confirm | FID counter trip | rCAG binder conf | dCAG dye counter | others
O=C(O)c1ccc(NC(=S)NC(=O)c2cccc(COc3ccccc3)c2)cc1 | 36 | - | 48 | - | - | 70 | - | 49 | 16
CN1CCCN(S(=O)(=O)c2ccc3c(c2)n(C)c(=O)c(=O)n3C)CC1 | . | . | - | . | . | . | . | . | .
O=C(OC12CCCN(C1)/C(=C/c1ccccc1)C2)c1ccc(F)cc1 (configuration not stated) | . | . | - | . | . | . | . | . | .
CCOC(=O)c1c(CC(C)C)csc1NC(=O)c1ccccc1C(=O)O | 50 | - | 47 | - | - | 71 | - | 45 | 12
Nn1c(SCC(=O)Nc2ccc(Br)cn2)nnc1-c1n[nH]c2c1CCC2 | . | . | - | . | . | . | . | . | .
COC(=O)[C@]12C[C@H](CC(=O)NCc3ccc(C)o3)C(=O)N(Cc3ccc(Cl)cc3Cl)C1=C[C@H](C1CCCC1)O[C@@H]2C | . | . | - | . | . | . | . | . | .
CCc1cccc2c(C(C)c3ccccc3O)c[nH]c12 (configuration not stated) | . | . | - | . | . | . | . | . | .
O=C(O)c1ccc(/C=N/NC(=O)c2cc(-c3ccc4c5c(cccc35)CC4)n[nH]2)cc1 | 37 | - | 81 | - | - | 65 | - | 80 | 49
Fc1cccc(CSc2nnc3c(n2)[nH]c2ccccc23)c1 | - | - | - | - | - | . | . | . | .
O=C(O)CN1C(=O)/C(=C\c2ccccc2OCc2ccc(Cl)cc2Cl)SC1=S | 47 | - | 79 | - | - | 66 | - | 90 | 66
Cc1cc(Cl)ccc1Oc1ccccc1C(=O)CC#N | 37 | - | 38 | - | - | 53 | - | - | 7.6 | DNA FID DR=-
O=C(N/N=C/C=C/c1ccco1)/C(=C/c1ccccc1)NC(=O)c1ccccc1 | 36 | - | 38 | - | 47 | 54 | - | - | 13
N#Cc1c(-c2ccc(Br)cc2)cc(-c2cccnc2)nc1N | - | - | - | - | - | . | . | . | .
CC(=O)C1=C(O)C(=O)N(c2cc(C(C)(C)C)on2)C1c1ccc(Br)cc1 (configuration not stated) | 38 | - | 47 | - | - | 68 | - | 46 | 13 | DNA CAG DR=-
CC(=O)N1CCc2cc(S(=O)(=O)NCCC(=O)N(C)C3CCCCC3)ccc21 | . | . | - | . | . | . | . | . | .
Cc1cccc(N=C2NC(=O)/C(=C/C=C/c3ccco3)S2)c1 | 44 | - | 52 | - | - | - | - | 43 | 23
